G6PDH counter = counter-screen for G6PDH assay hits: L. mesenteroides G6PDH inhibition; Purified L. mesenteroides G6PDH, diaphorase/resazurin coupled fluorescence, 45 min; inhibition, % at 5 µM; 200,000 tested, 0.12% active; AID 1020
Diaph act CS = counter-screen for diaphorase-based assays: diaphorase activators and chemical reducers. Diaphorase/resazurin coupled assay, resorufin fluorescence, 16 min; stronger effect = higher value; 1 = vehicle wells, 0 = NADH-free wells. activation factor at 20 µM. 190,000 tested, 0.005% active. AID 1229;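 active = diaphorase activity raised at least twofold by the compound at 20 µM; inactive = activation factor below 2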
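Material: purified diaphorase enzyme from Clostridium kluyveri; Also added: 0.114 mM NADH and 0.1 mM resazurin, final amounts; Doses: single compound dose of 20 µM, 1% DMSO final; Times: 16 min enzyme reaction, ambient temperature; Detection: resorufin fluorescence, excitation 544 nm, emission 590 nm; Measure: increased resorufin signal from activators or reducing compounds.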
Redox H2O2 prof = compounds producing H2O2 with reducing agent – biochemical, NIH compound library profiling, artefact control for MLSCN library redox annotation, primary screen; AID 878; 200,000 tested, 0.03% active; activation, % at 10 µM; DTT-dependent redox cycling H2O2, phenol red/HRP absorbance; 100% = 100 µM peroxide control, 0% = buffer;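 active = activation of at least 50% relative to the plate's high and low controls in the primary single-dose screen; inactive = activation below 50%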;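 note: compound incubated with DTT at 0.8 mM final as the reducing agent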
PfG6PD inh = PfG6PD (Plasmodium falciparum) enzyme inhibition; PfGluPho enzyme, NADPH resazurin-diaphorase fluorescence; inhibition, % at 20 µM; 350,000 tested, 0.78% active; AID 504690;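 active = inhibition reaching at least a set limit at 20 µM in the primary screen, cut at about 59% in these data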;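 note: 0% = DMSO wells with substrate and 100% = DMSO wells lacking glucose-6-phosphate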
L major viab = inhibitors of Leishmania major promastigote growth | AID 1063 | inhibition, % at 10 µM | Leishmania major promastigotes, resazurin fluorescence viability | 200,000 tested, 9% active;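 note: promastigotes grown with compound for 44 hours at 28 °C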
Diaphorase inh = diaphorase inhibition or chemical oxidation counter-screen; diaphorase resazurin-to-resorufin fluorescence, NADH, 16 min; bacterial (C. kluyveri) enzyme, not human; inhibition, % at 20 µM; 190,000 tested, 0.69% active;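 active = primary screen inhibition at 20 µM above a set limit, cut at about 50% in these data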;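 note: plate controls were DMSO with full reaction for no effect and wells lacking NADH for full effect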
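Test system: Clostridium kluyveri diaphorase enzyme / Quantity: diaphorase at 0.14 U/mL in enzyme working solution / Incubation: 16-min room-temperature incubation before reading / Benchmarks: NADH-free wells as positive control, DMSO-only neutral wells / Signal: resorufin fluorescence 544/590 nm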
The depositor's hits bear a star; x = not tested or not shown. Many of the other results were omitted from the sample, so hits are more common in it than they were. Cut-off read from the data, not from the text of the source, unless noted: active = inhibition above about 50%; inactive = the rest.

SMILES | G6PDH counter | Diaph act CS | Redox H2O2 prof | PfG6PD inh | L major viab | Diaphorase inh
COc1cc(NC2=Nc3cccc4cccc2c34)cc(OC)c1OC | 8.5 | 1 | 0.0 | 25.1 | 56.3* | 2.8
CCN1CCN(C(=S)Nc2ccc(Cl)c(Cl)c2)CC1 | 12.3 | 0.9 | -0.6 | 6.4 | 83.7* | 10.9
COCCNCC#CCOc1ccc(OC)cc1 | 3.8 | 0.8 | -0.2 | -25.0 | -3.3 | 16.3
Clc1cc(Cl)c(OCCCCn2cncn2)c(Cl)c1 | x | x | x | -0.9 | x | x
CN(C)CCOc1ncnc2c1oc1ccccc12 | 2.8 | 0.9 | -1.3 | 3.0 | 9.8 | 7.4
CC(=O)C(=Nc1ccccc1Cl)NNc1ccc(Cl)cc1 | 9.1 | 0.9 | -2.0 | 30.1 | 93.0* | 5.4
Cc1sc(NC(=O)c2ccco2)c(C(c2cccnc2)N2CCN(c3ccc(F)cc3)CC2)c1C (centres undefined) | -28.4 | 0.8 | 0.5 | 17.1 | 80.0* | 20.7
COc1ccc(CN2CCN(C(=O)c3c(-c4ccccc4)noc3C)CC2)cc1F | x | x | x | 1.8 | x | x
O=[N+]([O-])C1=CC=C2C(=NC3(CCCCC3)N2O)C1=NCCc1ccccc1 | 14.9 | 0.4 | 0.1 | -10.6 | 75.2* | 62.9*
CCn1c(=O)n(CC)c2cc(S(N)(=O)=O)ccc21 | 5.5 | 0.8 | -1.0 | 17.5 | -7.1 | 19.8
O=C1CC(SC(=Nc2ccccc2)Nc2ccccc2)C(=O)N1c1ccc(Cl)cc1 (centres undefined) | 6.8 | 0.9 | 2.3 | 0.2 | -3.3 | 6.2
COc1cc2c(cc1OC)C(c1ccccc1)N(C(=O)c1cccc(S(C)(=O)=O)c1)CC2 (centres undefined) | x | x | x | 3.1 | x | x
O=C(Cc1ccc(Cl)cc1)Oc1cccc2cccnc12 | 63.3* | 0.6 | -0.8 | -21.2 | 97.3* | 42.2
COc1nnc(-c2ccc(N3CCCCC3)c(NC(=O)C3CCCCC3)c2)c2ccccc12 | 3.1 | 0.8 | -0.8 | -8.3 | 54.3* | 16.0
CC(=O)N1C(=S)NC(=O)/C1=C1/C(=O)N(CC(=O)Nc2cccc(C)c2)c2ccccc21 | 2.6 | 0.3 | 0.5 | -6.7 | 47.1 | 66.6*
CCn1nc(C(=O)NCc2nnc3ccccn23)c2ccccc2c1=O | x | x | x | -18.4 | x | x
OC(CN1CCN(Cc2ccc3c(c2)OCO3)CC1)c1c[nH]c2ccccc12 (centres undefined) | -1.5 | 1 | 3.0 | -5.4 | 91.3* | 4.1
CS(=O)(=O)N(CC(=O)N1CCN(Cc2ccc3c(c2)OCO3)CC1)Cc1ccc(Cl)cc1 | 1.2 | 0.8 | 0.3 | 3.2 | 98.4* | 21.3
C=CCNCCCCOc1cccc(Br)c1 | 23.8 | 0.8 | -0.5 | -2.2 | 96.1* | 21.3
CCOC(=O)c1c(C)oc2c1c(C=NCCO)c(O)c1ccccc12 | 56.9* | 0.2 | -0.9 | 58.2 | -4.5 | 81.5*
Cc1nn(C(=O)c2cc([N+](=O)[O-])ccc2Cl)c(C)c1Br | x | x | x | -3.7 | x | x
O=C1C=C(c2ccc3c(c2)OCO3)CCC1 | x | x | x | 16.7 | x | x
CCOC(=O)C1(Cc2cccc(F)c2)CCN(CC2CC2)CC1 | 22.9 | 0.9 | -0.5 | -10.4 | 5.2 | 7.5
CC(=O)Oc1ccc(N2C(=O)C3C4C=CC(CO)(O4)C3C2=O)cc1 (centres undefined) | 0.2 | 1.1 | 0.1 | 15.7 | 7.2 | -11.9
COC(=O)C1=C(C)NC(=O)CC1c1cc2c(cc1Br)OCO2 (centres undefined) | 7.1 | 0.9 | -0.7 | -9.4 | -3.5 | 14.4
SMILES | G6PDH counter | Diaph act CS | Redox H2O2 prof | PfG6PD inh | L major viab | Diaphorase inh
COc1ccc(S(=O)(=O)NCCCN2CCOCC2)c2ccccc12 | 5.8 | 0.8 | 1.7 | 19.6 | 91.8* | 16.6
COc1ccc(S(=O)(=O)N2CCN(C(=O)C3CC(=O)N(c4ccccc4F)C3)CC2)cc1OC (centres undefined) | x | x | x | -3.2 | x | x
CCOC(=O)c1[nH]c2ccc(F)cc2c1NC(=O)CN1CCN(C/C=C/c2ccccc2)CC1 | -1.8 | 0.9 | 2.3 | 20.9 | 99.4* | 11.8
COC(=O)C1=C(C)NC(C)=C(C(=O)OC)C1C(=O)OCC(=O)c1ccc(Br)cc1 | x | x | x | 11.0 | x | x
O=C(Oc1cccc2cccnc12)c1cccs1 | 49.9 | 0.9 | -3.9 | -12.3 | 99.6* | 13.3
CC(CCc1ccccc1)NC(=O)/C=C/c1ccc(Cl)cc1 (centres undefined) | -0.2 | 0.9 | -0.4 | 14.8 | 52.4* | 9.7
Cc1ccc2nsnc2c1NC(=O)c1cncc(Br)c1 | 8.7 | 0.8 | 0.0 | 19.1 | 0.2 | 20.4
O=C(N/N=C/c1cccs1)c1ccc2c(c1)OCO2 | -6.3 | 0.9 | -0.1 | -18.9 | -7.2 | 5.5
C/C=C/c1ccc(OCCCCN2CC(C)CC(C)C2)c(OC)c1 (centres undefined) | 0.2 | 0.9 | 0.0 | 4.2 | 8.0 | 11.8
COc1ccc(S(=O)(=O)N2CCCCCC2)cc1 | -1.5 | 0.9 | 0.2 | 7.1 | -3.9 | 8.0
Cc1ccc(N(CCCCN2C(=O)c3ccccc3C2=O)C(=O)c2cccs2)cc1 | 0.4 | 0.8 | 0.5 | -2.1 | -1.8 | 15.8
COCCN(C(=O)c1cccc(-n2cnnn2)c1)c1c(N)n(CC(C)C)c(=O)[nH]c1=O | x | x | x | -3.3 | x | x
c1ccc(-c2nnnc3ccccc23)cc1 | 3.5 | 0.9 | -0.2 | -1.4 | 1.6 | 5.1
O=C(CCc1ccc(S(=O)(=O)N2CCOCC2)cc1)Nc1ccc(F)c(F)c1F | x | x | x | -8.5 | x | x
COc1ccccc1CN(Cc1cc2cc(C)ccc2[nH]c1=O)Cc1nnnn1Cc1ccco1 | 2.9 | 0.7 | -0.3 | 10.3 | 60.9* | 30.9
COc1ccc(C(C)=O)cc1CSc1nnc(-c2ccccc2O)n1-c1ccccc1 | -1.8 | 1 | 1.6 | -11.1 | 42.6 | -1.0
CC(OC(=O)C1=COCCO1)C(=O)NC1CCCC(C)C1C (centres undefined) | x | x | x | 4.0 | x | x
N#Cc1c(NC(=O)CSc2ncnc3sccc23)oc(-c2ccco2)c1-c1ccco1 | 19.3 | 0.4 | 0.2 | 3.8 | -2.5 | 59.8*
CCOc1cc(S(=O)(=O)N2CCN(CC)CC2)ccc1Cl | 2.5 | 1 | 0.6 | -5.6 | 89.7* | 0.7
COC(=O)c1sccc1NC(=O)COc1ccc(Cl)cc1Cl | -24.1 | 1 | 1.5 | -0.7 | -3.7 | -2.5
CCC1(C)CC2(CCCN(CCC(=O)c3ccccc3)C2)CCO1 (centres undefined) | 5.5 | 1.1 | -1.8 | 8.8 | 69.3* | -6.3
CCC1CCCCN1S(=O)(=O)c1ccc(C(=O)Nc2nnc(-c3ccccc3Cl)o2)cc1 (centres undefined) | 9.2 | 0.8 | 2.6 | -64.1 | 98.6* | 22.2
COc1ccc(NS(=O)(=O)c2cccc(NC(=O)NCCCl)c2)cc1 | 3.6 | 0.8 | -0.9 | -0.5 | 70.9* | 16.8
CC(C)C(NC(=O)c1ccc(C(C)(C)C)cc1)C(=O)NCc1ccccn1 (centres undefined) | x | x | x | 0.2 | x | x
O=C(NNc1ccc(Cl)cc1)c1c(F)cccc1Cl | x | x | x | 22.1 | x | x
CCN(c1ccccc1)S(=O)(=O)c1ccc(OC)c(NC(=O)CNCCc2ccccc2)c1 | 7.5 | 1 | -0.7 | 14.2 | 52.0* | -1.5

Screening results from PubChem.
